This note sets out measurements from ChEMBL document CHEMBL5678799 (Biochem J, 2009).

One may read the inhibition as the drop in the measured response relative to a control, in per cent.

Data set [1] deals with Eukaryotic elongation factor 2 kinase (Homo sapiens) (UniProt O00418). In words: Inhibition of recombinant human N-terminal GST-tagged EF2K (2 to 725 residues) expressed in Escherichia coli assessed as remaining activity at 10 uM using RKKFGESKTKTKEFL as substrate incubated for 30 mins in presence of [gamma-33P]ATP by filter binding method relative to control. Put shortly: (§1)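 Kinase panel run robotically at 21 °C for 30 min, linear in time and enzyme. […] Compound tested at 1 or 10 µM. Activity given as percentage of incubations without compound, mean of triplicates ± S.D.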
Eukaryotic elongation factor 2 kinase (Homo sapiens), sequence (O00418 whole entry, the tested form may be a part): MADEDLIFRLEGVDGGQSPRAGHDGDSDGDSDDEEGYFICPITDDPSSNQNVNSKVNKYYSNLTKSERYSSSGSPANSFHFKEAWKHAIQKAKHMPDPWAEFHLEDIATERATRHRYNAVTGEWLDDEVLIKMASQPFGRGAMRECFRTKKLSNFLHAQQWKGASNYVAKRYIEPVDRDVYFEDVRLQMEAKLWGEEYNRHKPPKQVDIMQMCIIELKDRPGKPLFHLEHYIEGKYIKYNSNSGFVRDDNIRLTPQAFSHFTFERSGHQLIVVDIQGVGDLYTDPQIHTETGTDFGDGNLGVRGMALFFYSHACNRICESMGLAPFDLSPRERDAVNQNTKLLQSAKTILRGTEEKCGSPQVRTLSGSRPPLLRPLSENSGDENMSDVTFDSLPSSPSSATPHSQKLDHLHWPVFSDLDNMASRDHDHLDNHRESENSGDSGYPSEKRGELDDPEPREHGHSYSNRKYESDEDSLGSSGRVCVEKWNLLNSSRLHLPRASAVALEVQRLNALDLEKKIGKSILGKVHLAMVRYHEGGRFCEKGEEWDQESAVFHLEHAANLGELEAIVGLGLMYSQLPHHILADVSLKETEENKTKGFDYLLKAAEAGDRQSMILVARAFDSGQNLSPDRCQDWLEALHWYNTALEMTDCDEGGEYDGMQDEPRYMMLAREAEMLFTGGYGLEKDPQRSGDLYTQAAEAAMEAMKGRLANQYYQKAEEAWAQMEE

Data set [2] deals with Mitogen-activated protein kinase 1 (Homo sapiens) (UniProt P28482). Put plainly: Inhibition of recombinant human N-terminal GST-tagged ERK2 (2 to 360 residues) expressed in Escherichia coli assessed as remaining activity at 1 uM using MBP as substrate incubated for 30 mins in presence of [gamma-33P]ATP by filter binding method relative to control. Put shortly:
(§2)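 Incubation was 30 min at room temperature (21 °C) under conditions linear with time and enzyme amount. Activity is reported as percent of control lacking compound, triplicate mean ± S.D.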

Data set [3] has as its target Insulin receptor (Homo sapiens) (UniProt P06213). In words: Inhibition of recombinant human N-terminal His6-tagged IR (1001 to 1382 residues) expressed in baculovirus infected Sf21 cells assessed as remaining activity at 1 uM using KKSRGDYMTMQIG as substrate incubated for 30 mins in presence of [gamma-33P]ATP by filter binding method relative to control. The method in brief:
(§3)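 Panel assays were run for 30 min at 21 °C, within the linear range for time and enzyme. […] Results are percent activity remaining relative to compound-free control, averaged from triplicate ± S.D.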

Data set [4] has as its target Mitogen-activated protein kinase 11 (Homo sapiens) (UniProt Q15759). In words: Inhibition of recombinant human N-terminal GST-tagged P38beta (1 to 364 residues) expressed in Escherichia coli assessed as remaining activity at 1 uM using MBP as substrate incubated for 30 mins in presence of [gamma-33P]ATP by filter binding method relative to control. Put shortly:
as §3

The target in data set [5] is Mitogen-activated protein kinase 3 (Homo sapiens) (UniProt P27361). Put plainly: Inhibition of recombinant human N-terminal GST-tagged ERK1 (2 to 379 residues) expressed in Escherichia coli assessed as remaining activity at 10 uM using MBP as substrate incubated for 30 mins in presence of [gamma-33P]ATP by filter binding method relative to control. The method in brief: as §1

In data set [6] the target is Mitogen-activated protein kinase 14 (Homo sapiens) (UniProt Q16539). In words: Inhibition of recombinant human N-terminal GST-tagged P38alpha (1 to 360 residues) expressed in Escherichia coli assessed as remaining activity at 1 uM using MBP as substrate incubated for 30 mins in presence of [gamma-33P]ATP by filter binding method relative to control. The method in brief:
as §2

The target in data set [7] is Serine/threonine-protein kinase Nek6 (Homo sapiens) (UniProt Q9HC98). Put plainly: Inhibition of recombinant human His6-tagged NEK6 (8 to 313 residues) expressed in baculovirus infected Sf21 cells assessed as remaining activity at 10 uM using FLAKSFGSPNRAYKK as substrate incubated for 30 mins in presence of [gamma-33P]ATP by filter binding method relative to control. Put shortly: (§4)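 Run robotically for 30 min at 21 °C under linear conditions. Compound at 1 or 10 µM. Percentage activity remaining versus control without compound, triplicate mean ± S.D.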

The target in data set [8] is Mitogen-activated protein kinase 8 (Homo sapiens) (UniProt P45983). Put plainly: Inhibition of recombinant human His6-tagged JNK1alpha1 (1 to 384 residues) expressed in baculovirus infected Sf21 cells assessed as remaining activity at 1 uM using ATF2 as substrate incubated for 30 mins in presence of [gamma-33P]ATP by filter binding method relative to control. The method in brief: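 Robotic radiometric panel assay, 30 min at room temperature (21 °C), with 10 mM magnesium acetate. […] Compound at 1 or 10 µM. Residual activity expressed relative to compound-free control; triplicate average ± S.D.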

The target in the next data set is mTORC2 (Homo sapiens) (UniProt P42345+Q6R327+Q9BVC4+Q9BPZ7). To be noted: HEK293, dose 30-100 nM, time 30.0 min.
Data set [9] concerns the target Dual specificity tyrosine-phosphorylation-regulated kinase 2 (Homo sapiens) (UniProt Q92630). In words: Inhibition of recombinant human N-terminal GST-tagged DYRK2 (3 to 528 residues) expressed in Escherichia coli assessed as remaining activity at 1 uM using KKISGRLSPIMTEQ as substrate incubated for 30 mins in presence of [gamma-33P]ATP by filter binding method relative to control. Put shortly: as §4

The target of data set [10] is Mitogen-activated protein kinase 9 (Homo sapiens) (UniProt P45984). Put plainly: Inhibition of recombinant human N-terminal His6-tagged JNK2alpha2 (1 to 424 residues) expressed in baculovirus infected Sf21 cells assessed as remaining activity at 1 uM using ATF2 as substrate incubated for 30 mins in presence of [gamma-33P]ATP by filter binding method relative to control.

For data set [11], the target named is Casein kinase II subunit alpha (Homo sapiens) (UniProt P68400). In words: Inhibition of recombinant human N-terminal His6-tagged CK2alpha1 (2 to 391 residues) expressed in Escherichia coli assessed as remaining activity at 10 uM using RRRDDDSDDD as substrate incubated for 30 mins in presence of [gamma-33P]ATP by filter binding method relative to control. The method in brief: (§5)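 Radiometric panel assay run robotically at 21 °C for 30 min, linear in time and enzyme. […] Activity is expressed as percentage of the compound-omitted control, averaged from triplicates ± S.D.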
Casein kinase II subunit alpha (Homo sapiens), sequence (P68400 whole entry, looked up, the tested form may be a part): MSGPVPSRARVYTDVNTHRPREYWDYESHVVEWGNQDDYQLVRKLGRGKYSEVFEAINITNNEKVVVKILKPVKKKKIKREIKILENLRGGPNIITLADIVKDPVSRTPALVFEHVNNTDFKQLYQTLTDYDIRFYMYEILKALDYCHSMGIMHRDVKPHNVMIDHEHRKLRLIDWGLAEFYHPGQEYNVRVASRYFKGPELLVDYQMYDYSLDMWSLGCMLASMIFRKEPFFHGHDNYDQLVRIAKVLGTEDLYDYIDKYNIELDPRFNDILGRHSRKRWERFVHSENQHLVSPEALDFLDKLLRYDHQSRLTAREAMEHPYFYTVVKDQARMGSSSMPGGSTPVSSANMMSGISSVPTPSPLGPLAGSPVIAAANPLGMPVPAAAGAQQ

Data set [12] shares this target. In words: Inhibition of recombinant human N-terminal His6-tagged CK2alpha1 (2 to 391 residues) expressed in Escherichia coli assessed as remaining activity at 1 uM using RRRDDDSDDD as substrate incubated for 30 mins in presence of [gamma-33P]ATP by filter binding method relative to control. Put shortly: as §5
The target in a further data set is mTORC1 (Homo sapiens) (UniProt P42345+Q8N122+Q9BVC4). The following applies: HEK293, dose 30.0 nM, time 30.0 min.
The target in data set [13] is Serine/threonine-protein kinase PLK1 (Homo sapiens) (UniProt P53350). In words: Inhibition of recombinant human N-terminal His6-tagged PLK1 (1 to 603 residues) expressed in baculovirus infected Sf21 cells assessed as remaining activity at 10 uM using ISDELMDATFADQEAKKK as substrate incubated for 30 mins in presence of [gamma-33P]ATP by filter binding method relative to control. The method in brief: as §5
Serine/threonine-protein kinase PLK1 (Homo sapiens), sequence (P53350 whole entry, the tested form may be a part): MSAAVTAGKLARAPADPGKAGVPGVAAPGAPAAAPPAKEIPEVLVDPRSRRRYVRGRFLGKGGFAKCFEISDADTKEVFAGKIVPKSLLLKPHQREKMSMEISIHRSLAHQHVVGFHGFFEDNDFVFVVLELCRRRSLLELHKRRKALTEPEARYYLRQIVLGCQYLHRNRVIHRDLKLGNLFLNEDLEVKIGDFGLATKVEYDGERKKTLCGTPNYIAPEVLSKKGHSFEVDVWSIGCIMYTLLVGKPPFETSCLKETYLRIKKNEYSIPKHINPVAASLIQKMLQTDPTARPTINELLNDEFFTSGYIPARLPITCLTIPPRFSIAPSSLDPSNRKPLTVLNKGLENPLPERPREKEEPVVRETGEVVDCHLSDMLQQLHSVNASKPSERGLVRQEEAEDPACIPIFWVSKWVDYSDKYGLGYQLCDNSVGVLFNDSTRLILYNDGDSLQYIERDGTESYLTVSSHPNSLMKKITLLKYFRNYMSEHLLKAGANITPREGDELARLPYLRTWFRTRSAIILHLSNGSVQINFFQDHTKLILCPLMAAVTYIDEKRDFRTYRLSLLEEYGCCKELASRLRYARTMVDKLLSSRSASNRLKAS

A further data set has as its system MEF. Put plainly: Induction of cell cycle arrest in MEF cells assessed as accumulation at G1 phase at 3 uM incubated for 1 to 3 days by propidium iodide staining based flow cytometric analysis (reference value: 21.4 +/- 1.7%). It is filed as toxicity. The following applies: mouse, time 1-3 day. For orientation: A flow cytometer gives signals particle by particle.

The target of data set [14] is Serine/threonine-protein kinase pim-3 (Homo sapiens) (UniProt Q86V86). In words: Inhibition of recombinant human N-terminal His6-tagged PIM3 (2 to 326 residues) expressed in baculovirus infected Sf21 cells assessed as remaining activity at 1 uM using RSRHSSYPAGT as substrate incubated for 30 mins in presence of [gamma-33P]ATP by filter binding method relative to control.

Active and inactive are the calls of the source. No cut-off for these calls is given here.

Mitogen-activated protein kinase 14 (Homo sapiens), sequence (Q16539 whole entry, the tested form may be a part): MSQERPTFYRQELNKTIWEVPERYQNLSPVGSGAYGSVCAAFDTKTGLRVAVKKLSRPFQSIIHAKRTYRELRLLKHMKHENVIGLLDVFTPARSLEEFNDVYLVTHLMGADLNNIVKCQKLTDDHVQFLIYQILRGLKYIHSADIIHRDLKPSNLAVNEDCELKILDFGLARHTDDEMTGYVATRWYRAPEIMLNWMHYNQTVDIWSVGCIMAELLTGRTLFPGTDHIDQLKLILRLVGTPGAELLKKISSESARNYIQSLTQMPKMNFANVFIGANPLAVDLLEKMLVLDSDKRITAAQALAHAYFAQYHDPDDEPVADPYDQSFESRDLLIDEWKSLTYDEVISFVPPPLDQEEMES
Mitogen-activated protein kinase 11 (Homo sapiens), sequence (Q15759 whole entry, the tested form may be a part): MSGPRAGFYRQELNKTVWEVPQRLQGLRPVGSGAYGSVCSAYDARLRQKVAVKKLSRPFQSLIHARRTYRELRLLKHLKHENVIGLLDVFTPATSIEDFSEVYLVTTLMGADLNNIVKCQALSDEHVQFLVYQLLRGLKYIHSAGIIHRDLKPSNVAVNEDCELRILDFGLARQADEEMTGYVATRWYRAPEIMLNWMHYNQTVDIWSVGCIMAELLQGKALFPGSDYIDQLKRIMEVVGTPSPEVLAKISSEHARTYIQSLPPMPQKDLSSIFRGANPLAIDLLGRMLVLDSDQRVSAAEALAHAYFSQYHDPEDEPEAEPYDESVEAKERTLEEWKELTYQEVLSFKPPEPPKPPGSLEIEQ
Insulin receptor (Homo sapiens), sequence (P06213 28-758 limits assumed): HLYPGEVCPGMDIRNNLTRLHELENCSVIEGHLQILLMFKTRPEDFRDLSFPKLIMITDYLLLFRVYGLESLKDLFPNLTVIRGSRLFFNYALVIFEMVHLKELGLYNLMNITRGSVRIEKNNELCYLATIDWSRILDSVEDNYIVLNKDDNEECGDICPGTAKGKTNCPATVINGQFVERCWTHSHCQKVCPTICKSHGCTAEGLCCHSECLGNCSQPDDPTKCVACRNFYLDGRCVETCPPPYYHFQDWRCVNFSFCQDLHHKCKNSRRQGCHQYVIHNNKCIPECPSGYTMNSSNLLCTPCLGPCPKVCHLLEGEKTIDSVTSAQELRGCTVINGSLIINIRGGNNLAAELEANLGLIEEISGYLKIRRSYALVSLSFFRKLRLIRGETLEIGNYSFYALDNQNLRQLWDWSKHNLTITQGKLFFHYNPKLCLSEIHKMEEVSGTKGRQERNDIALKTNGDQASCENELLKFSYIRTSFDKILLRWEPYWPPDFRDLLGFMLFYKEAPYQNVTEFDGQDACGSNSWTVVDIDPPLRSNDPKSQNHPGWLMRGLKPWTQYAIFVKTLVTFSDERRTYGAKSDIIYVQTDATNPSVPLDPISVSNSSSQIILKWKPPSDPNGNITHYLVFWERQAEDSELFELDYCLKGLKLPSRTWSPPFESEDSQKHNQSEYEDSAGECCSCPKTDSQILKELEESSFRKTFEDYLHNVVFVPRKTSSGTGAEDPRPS
Insulin receptor (Homo sapiens), sequence (P06213 763-1382 limits assumed): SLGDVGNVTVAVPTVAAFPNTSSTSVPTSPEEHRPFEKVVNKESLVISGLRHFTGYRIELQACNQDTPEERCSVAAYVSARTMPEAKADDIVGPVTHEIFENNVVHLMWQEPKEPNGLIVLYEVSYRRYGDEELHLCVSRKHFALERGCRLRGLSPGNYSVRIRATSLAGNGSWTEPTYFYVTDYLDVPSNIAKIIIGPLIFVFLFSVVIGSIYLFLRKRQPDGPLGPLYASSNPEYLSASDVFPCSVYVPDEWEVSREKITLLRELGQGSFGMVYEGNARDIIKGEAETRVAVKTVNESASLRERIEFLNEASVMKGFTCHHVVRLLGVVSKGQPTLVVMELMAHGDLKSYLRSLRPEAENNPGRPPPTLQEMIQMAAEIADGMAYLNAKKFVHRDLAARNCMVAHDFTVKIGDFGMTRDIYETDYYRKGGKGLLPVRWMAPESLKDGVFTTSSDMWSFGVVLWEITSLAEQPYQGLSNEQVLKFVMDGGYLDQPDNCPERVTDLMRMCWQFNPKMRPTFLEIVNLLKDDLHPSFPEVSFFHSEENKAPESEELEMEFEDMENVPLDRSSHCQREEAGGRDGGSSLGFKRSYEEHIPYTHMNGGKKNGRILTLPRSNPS
Dual specificity tyrosine-phosphorylation-regulated kinase 2 (Homo sapiens), sequence (Q92630 whole entry, the tested form may be a part): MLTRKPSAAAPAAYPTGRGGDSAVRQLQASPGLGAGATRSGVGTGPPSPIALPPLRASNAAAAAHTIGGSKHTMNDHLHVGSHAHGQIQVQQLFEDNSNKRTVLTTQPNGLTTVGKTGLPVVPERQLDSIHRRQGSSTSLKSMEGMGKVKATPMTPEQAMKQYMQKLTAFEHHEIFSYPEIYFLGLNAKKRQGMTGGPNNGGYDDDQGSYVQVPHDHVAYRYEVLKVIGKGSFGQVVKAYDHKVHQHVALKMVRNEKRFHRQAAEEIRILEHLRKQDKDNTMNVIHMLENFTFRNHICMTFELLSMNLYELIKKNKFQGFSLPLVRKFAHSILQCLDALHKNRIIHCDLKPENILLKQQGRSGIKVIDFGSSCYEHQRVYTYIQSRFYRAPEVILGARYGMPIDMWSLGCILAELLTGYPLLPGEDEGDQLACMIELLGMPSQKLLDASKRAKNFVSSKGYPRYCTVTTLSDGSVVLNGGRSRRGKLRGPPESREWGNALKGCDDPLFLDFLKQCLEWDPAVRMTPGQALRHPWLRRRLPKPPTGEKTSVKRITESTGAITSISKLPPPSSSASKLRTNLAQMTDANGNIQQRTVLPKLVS

For `COc1ccc(-c2ccc3c(N4CCOCC4)nc(N4C[C@@H](C)O[C@@H](C)C4)nc3n2)cc1CO` [Ku-0063794], the Activity in data set [1] stood at 108%; in [2], 102%; in [3] it was 81%; in data set [4], 106%; in [5], 87%; in [6], 101%. In addition, the Activity in data set [7] was found to be 83%; in data set [8], 80%; in data set [9] it was 92%; in data set [10], 101%; in data set [11], 85%; in data set [12], 104%. In addition, the Activity in data set [13] is 94%; with MEF, 42.4%; in data set [14] it was 114%. Further, the inhibition result at mTORC2 (Homo sapiens) was “Active”. For the same molecule, the inhibition against mTORC1 (Homo sapiens) was determined as 90%.
